# Data published in ChEMBL document CHEMBL1144620, “Synthesis and biodistribution of new radiolabeled high-affinity choline transporter inhibitors [11C]hemicholinium-3 and [18F]hemicholinium-3” (Bioorg Med Chem Lett, 2007).
# What was measured:
# [1] = Biodistribution in L-Atrium of 9L-glioma bearing rat at 1 to 3 mCi, iv after 5 mins; format: ADME, organism-based; conditions: in vivo
# Method in brief: (§1)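 9L-glioma rats (200–300 g) given 1–3 mCi of [¹¹C]- or [¹⁸F]-labelled tracer iv by tail vein while consciously restrained. At 5 or 20 min they were decapitated under halothane anaesthesia. Tissues were excised and weighed, and decay-corrected radioactivity was counted by gamma counter. Values are %ID/g, averaged over three rats per time point.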
# [2] = Biodistribution in skeletal Muscle of 9L-glioma bearing rat at 1 to 3 mCi, iv after 20 mins; format: ADME, organism-based, Muscle tissue; conditions: in vivo; method in brief: as §1
# 9L [3] = test: Biodistribution in tumor of 9L-glioma bearing rat at 1 to 3 mCi, iv after 5 mins; format: ADME, organism-based; conditions: in vivo; method in brief: as §1
# [4] = Biodistribution in A-V-node of 9L-glioma bearing rat at 1 to 3 mCi, iv after 5 mins; format: ADME, organism-based; conditions: in vivo; method in brief: as §1
# Plasma [5] = test: Biodistribution in plasma of 9L-glioma bearing rat at 1 to 3 mCi, iv after 20 mins; format: ADME, organism-based; conditions: in vivo; method in brief: as §1
# [6] = Biodistribution in urine of 9L-glioma bearing rat at 1 to 3 mCi, iv after 5 mins; format: ADME, organism-based; conditions: in vivo
# Method in brief: (§2)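 In 9L-glioma rats injected iv (tail vein, conscious restraint) with 1–3 mCi of radiotracer, urine was drawn by syringe from the bladder at 5 or 20 min. Animals were killed by decapitation under halothane. Decay-corrected radioactivity was gamma-counted and expressed as percent of injected dose (%ID), averaged over three rats.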
# Liver [7] = test: Biodistribution in liver of 9L-glioma bearing rat at 1 to 3 mCi, iv after 20 mins; format: ADME, organism-based; conditions: in vivo; method in brief: as §1
# [8] = Biodistribution in R-Atrium of 9L-glioma bearing rat at 1 to 3 mCi, iv after 20 mins; format: ADME, organism-based, Right cardiac atrium; conditions: in vivo; method in brief: as §1
# Brain [9] = test: Biodistribution in brain of 9L-glioma bearing rat at 1 to 3 mCi, iv after 20 mins; format: ADME, organism-based; conditions: in vivo; method in brief: as §1
# 9L [10] = test: Biodistribution in tumor of 9L-glioma bearing rat at 1 to 3 mCi, iv after 20 mins; format: ADME, organism-based; conditions: in vivo; method in brief: as §1
# [11] = Biodistribution in urine of 9L-glioma bearing rat at 1 to 3 mCi, iv after 20 mins; format: ADME, organism-based; conditions: in vivo; method in brief: as §2
# [12] = Biodistribution in L-ventricle of 9L-glioma bearing rat at 1 to 3 mCi, iv after 20 mins; format: ADME, organism-based, Heart left ventricle; conditions: in vivo; method in brief: as §1
# Kidney [13] = test: Biodistribution in kidney of 9L-glioma bearing rat at 1 to 3 mCi, iv after 20 mins; format: ADME, organism-based; conditions: in vivo; method in brief: as §1
# [14] = Ratio of biodistribution in tumor to muscle of 9L-glioma bearing rat at 1 to 3 mCi, iv after 20 mins; format: ADME, organism-based; conditions: in vivo
# [15] = Biodistribution in L-Atrium of 9L-glioma bearing rat at 1 to 3 mCi, iv after 20 mins; format: ADME, organism-based, Left cardiac atrium; conditions: in vivo; method in brief: as §1
# [16] = Biodistribution in L-ventricle of 9L-glioma bearing rat at 1 to 3mCi, iv after 5 mins; format: ADME, organism-based, Heart left ventricle; conditions: in vivo; method in brief: as §1
# [17] = Biodistribution in R-ventricle of 9L-glioma bearing rat at 1 to 3 mCi, iv after 20 mins; format: ADME, organism-based, Heart right ventricle; conditions: in vivo; method in brief: as §1
# Septum [18] = test: Biodistribution in septum of 9L-glioma bearing rat at 1 to 3 mCi, iv after 20 mins; format: ADME, organism-based; conditions: in vivo; method in brief: as §1
# Lung [19] = test: Biodistribution in lung of 9L-glioma bearing rat at 1 to 3 mCi, iv after 5 mins; format: ADME, organism-based; conditions: in vivo; method in brief: as §1
# Septum [20] = test: Biodistribution in septum of 9L-glioma bearing rat at 1 to 3mCi, iv after 5 mins; format: ADME, organism-based; conditions: in vivo; method in brief: as §1
# [21] = Biodistribution in A-V-node of 9L-glioma bearing rat at 1 to 3 mCi, iv after 20 mins; format: ADME, organism-based; conditions: in vivo; method in brief: as §1
# [22] = Ratio of biodistribution in tumor to blood in 9L-glioma bearing rat at 1 to 3 mCi, iv after 5 mins; format: ADME, organism-based; conditions: tumor and blood (tumor-to-blood ratio)
# Blood [23] = test: Biodistribution in blood of 9L-glioma bearing rat at 1 to 3 mCi, iv after 5 mins; format: ADME, organism-based; conditions: in vivo; method in brief: as §1
# Blood [24] = test: Biodistribution in blood of 9L-glioma bearing rat at 1 to 3 mCi, iv after 20 mins; format: ADME, organism-based; conditions: in vivo; method in brief: as §1
# [25] = Biodistribution in skeletal muscle of 9L-glioma bearing rat at 1 to 3 mCi, iv after 5 mins; format: ADME, organism-based, Muscle tissue; conditions: in vivo; method in brief: as §1
# [26] = Biodistribution in R-Atrium of 9L-glioma bearing rat at 1 to 3 mCi, iv after 5 mins; format: ADME, organism-based, Right cardiac atrium; conditions: in vivo; method in brief: as §1
# Brain [27] = test: Biodistribution in brain of 9L-glioma bearing rat at 1 to 3 mCi, iv after 5 mins; format: ADME, organism-based; conditions: in vivo; method in brief: as §1
# Lung [28] = test: Biodistribution in lung of 9L-glioma bearing rat at 1 to 3 mCi, iv after 20 mins; format: ADME, organism-based; conditions: in vivo; method in brief: as §1
# Solar plexus [29] = test: Biodistribution in solar plexus of 9L-glioma bearing rat at 1 to 3 mCi, iv after 5 mins; format: ADME, organism-based; conditions: in vivo; method in brief: as §1
# Plasma [30] = test: Biodistribution in plasma of 9L-glioma bearing rat at 1 to 3 mCi, iv after 5 mins; format: ADME, organism-based; conditions: in vivo; method in brief: as §1
# Liver [31] = test: Biodistribution in liver of 9L-glioma bearing rat at 1 to 3 mCi, iv after 5 mins; format: ADME, organism-based; conditions: in vivo; method in brief: as §1
# Kidney [32] = test: Biodistribution in kidney of 9L-glioma bearing rat at 1 to 3 mCi, iv after 5 mins; format: ADME, organism-based; conditions: in vivo; method in brief: as §1
# [33] = Ratio of biodistribution in tumor to blood of 9L-glioma bearing rat at 1 to 3 mCi, iv after 20 mins; format: ADME, organism-based; conditions: tumour
# [34] = Ratio of biodistribution in tumor to muscle of 9L-glioma bearing rat at 1 to 3 mCi, iv after 5 mins; format: ADME, organism-based; conditions: in vivo
# [35] = Biodistribution in R-ventricle of 9L-glioma bearing rat at 1 to 3 mCi, iv after 5 mins; format: ADME, organism-based, Heart right ventricle; conditions: in vivo; method in brief: as §1
# Solar plexus [36] = test: Biodistribution in solar plexus of 9L-glioma bearing rat at 1 to 3 mCi, iv after 20 mins; format: ADME, organism-based; conditions: in vivo; method in brief: as §1
structure (smiles),measurement,setting,value
C[N+]1(C)CCOC(O)(c2ccc(-c3ccc(C4(O)C[N+](C)([11CH3])CCO4)cc3)cc2)C1.O=S(=O)([O-])C(F)(F)F.[I-] (stereo unspecified),Drug uptake,[1],1.026 % ID/g
same,Drug uptake,[2],0.159 % ID/g
same,Drug uptake,9L [3],0.649 % ID/g
same,Drug uptake,[4],1.074 % ID/g
same,Drug uptake,Plasma [5],1.453 % ID/g
same,Drug uptake,[6],6.38 % dose
same,Drug uptake,Liver [7],1.239 % ID/g
same,Drug uptake,[8],0.398 % ID/g
same,Drug uptake,Brain [9],0.035 % ID/g
same,Drug uptake,9L [10],0.457 % ID/g
same,Drug uptake,[11],25 % dose
same,Drug uptake,[12],0.244 % ID/g
same,Drug uptake,Kidney [13],3.656 % ID/g
same,Ratio,[14],3.094
same,Drug uptake,[15],0.457 % ID/g
same,Drug uptake,[16],0.415 % ID/g
same,Drug uptake,[17],0.234 % ID/g
same,Drug uptake,Septum [18],0.223 % ID/g
same,Drug uptake,Lung [19],1.081 % ID/g
same,Drug uptake,Septum [20],0.381 % ID/g
same,Drug uptake,[21],0.478 % ID/g
same,Kp at 5 min,[22],0.466
same,Drug uptake,Blood [23],1.383 % ID/g
same,Drug uptake,Blood [24],0.749 % ID/g
same,Drug uptake,[25],0.207 % ID/g
same,Drug uptake,[26],0.963 % ID/g
same,Drug uptake,Brain [27],0.06 % ID/g
same,Drug uptake,Lung [28],0.59 % ID/g
same,Drug uptake,Solar plexus [29],0.522 % ID/g
same,Drug uptake,Plasma [30],3.648 % ID/g
same,Drug uptake,Liver [31],0.848 % ID/g
same,Drug uptake,Kidney [32],7.64 % ID/g
same,Ratio,[33],0.622
same,Ratio,[34],3.199
same,Drug uptake,[35],0.401 % ID/g
same,Drug uptake,Solar plexus [36],2.057 % ID/g
